In ChEMBL document CHEMBL5058577, “EUbOPEN Chemogenomics Library 2 (Multiplex)” (2022):

System: U2OS
Assay: Multiplex assay against U2OS
Assay type: toxicity, cell-based
Conditions: human
How it was run: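 Cells were classed with CellPathfinder machine-learning gating, first as Hoechst high-intensity objects or normal cells, then (normal cells) as healthy, pyknosed or fragmented nuclei, and finally (pyknosed cells) as mitotic or apoptotic. Staining of live cells at seeding used Hoechst33342, BioTracker Green Microtubule Cytoskeleton Dye, MitoTracker Red and Annexin V Alexa Fluor 680, with imaging on a CQ1 microscope at 37°C and 5% CO2 after compound addition. Tubulin, mitochondrial-mass and membrane-permeability phenotypes are per cents of healthy-nucleus cells.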

[1] = 12 h, 1 µM, compound concentration 1 uM, replicate 1
[2] = 12 h, 1 µM, compound concentration 1 uM, replicate 2
[3] = 12 h, 10 µM, compound concentration 10 uM, replicate 1
[4] = 12 h, 10 µM, compound concentration 10 uM, replicate 2
[5] = 24 h, 1 µM, compound concentration 1 uM, replicate 1
[6] = 24 h, 1 µM, compound concentration 1 uM, replicate 2
[7] = 24 h, 10 µM, compound concentration 10 uM, replicate 1
[8] = 24 h, 10 µM, compound concentration 10 uM, replicate 2
[9] = 48 h, 1 µM, compound concentration 1 uM, replicate 1
[10] = 48 h, 1 µM, compound concentration 1 uM, replicate 2
[11] = 48 h, 10 µM, compound concentration 10 uM, replicate 1
[12] = 48 h, 10 µM, compound concentration 10 uM, replicate 2

With COc1cc(Nc2ncc3c(n2)-c2ccc(Cl)cc2C(c2c(F)cccc2OC)=NC3)ccc1C(=O)O [ALISERTIB] the “Population Apoptotic (%)” value [1] was 63%, the “Population Fragmented Nuclei (%)” value [1] was 23% and the “Population Healthy Nuclei (%)” value [1] was 65%. For the same compound, the “Population Hoechst High Intensity Objects (%)” value [1] was 1%, the “Population Membrane Permeable-Phenotype (%)” value [1] was 4% and the “Population Mitochondria Different-Phenotype (%)” value [1] was 3%. For the same compound, the “Population Mitotic Cells (%)” value [1] was 36%, the “Population Normal (%)” value [1] was 98% and the “Population Pyknosed Nuclei (%)” value [1] was 10%. The “Population Tubulin-Different-Phenotype (%)” value [1] was 3%, the “Population Apoptotic (%)” value [2] was 71% and the “Population Fragmented Nuclei (%)” value [2] was 35%. For the same compound, the “Population Healthy Nuclei (%)” value [2] was 55%, the “Population Hoechst High Intensity Objects (%)” value [2] was 4% and the “Population Membrane Permeable-Phenotype (%)” value [2] was 8%. The “Population Mitochondria Different-Phenotype (%)” value [2] was 4%, the “Population Mitotic Cells (%)” value [2] was 28% and the “Population Normal (%)” value [2] was 95%. For the same compound, the “Population Pyknosed Nuclei (%)” value [2] was 8%, the “Population Tubulin-Different-Phenotype (%)” value [2] was 11% and the “Population Apoptotic (%)” value [3] was 79%. For the same compound, the “Population Fragmented Nuclei (%)” value [3] was 31%, the “Population Healthy Nuclei (%)” value [3] was 57% and the “Population Hoechst High Intensity Objects (%)” value [3] was 3%. For the same compound, the “Population Membrane Permeable-Phenotype (%)” value [3] was 11%, the “Population Mitochondria Different-Phenotype (%)” value [3] was 5% and the “Population Mitotic Cells (%)” value [3] was 20%. For the same compound, the “Population Normal (%)” value [3] was 96%, the “Population Pyknosed Nuclei (%)” value [3] was 11% and the “Population Tubulin-Different-Phenotype (%)” value [3] was 4%. The “Population Apoptotic (%)” value [4] was 71%, the “Population Fragmented Nuclei (%)” value [4] was 12% and the “Population Healthy Nuclei (%)” value [4] was 82%. For the same compound, the “Population Hoechst High Intensity Objects (%)” value [4] was 2%, the “Population Membrane Permeable-Phenotype (%)” value [4] was 5% and the “Population Mitochondria Different-Phenotype (%)” value [4] was 1%. For the same compound, the “Population Mitotic Cells (%)” value [4] was 28%, the “Population Normal (%)” value [4] was 97% and the “Population Pyknosed Nuclei (%)” value [4] was 5%. The “Population Tubulin-Different-Phenotype (%)” value [4] was 0%, the “Population Apoptotic (%)” value [5] was 78% and the “Population Fragmented Nuclei (%)” value [5] was 26%. The “Population Healthy Nuclei (%)” value [5] was 64%, the “Population Hoechst High Intensity Objects (%)” value [5] was 1% and the “Population Membrane Permeable-Phenotype (%)” value [5] was 9%. For the same compound, the “Population Mitochondria Different-Phenotype (%)” value [5] was 4%, the “Population Mitotic Cells (%)” value [5] was 21% and the “Population Normal (%)” value [5] was 98%. The “Population Pyknosed Nuclei (%)” value [5] was 8%, the “Population Tubulin-Different-Phenotype (%)” value [5] was 5% and the “Population Apoptotic (%)” value [6] was 75%. The “Population Fragmented Nuclei (%)” value [6] was 20%, the “Population Healthy Nuclei (%)” value [6] was 63% and the “Population Hoechst High Intensity Objects (%)” value [6] was 2%. For the same compound, the “Population Membrane Permeable-Phenotype (%)” value [6] was 6%, the “Population Mitochondria Different-Phenotype (%)” value [6] was 2% and the “Population Mitotic Cells (%)” value [6] was 25%. The “Population Normal (%)” value [6] was 97%, the “Population Pyknosed Nuclei (%)” value [6] was 15% and the “Population Tubulin-Different-Phenotype (%)” value [6] was 2%. The “Population Apoptotic (%)” value [7] was 84%, the “Population Fragmented Nuclei (%)” value [7] was 30% and the “Population Healthy Nuclei (%)” value [7] was 55%. For the same compound, the “Population Hoechst High Intensity Objects (%)” value [7] was 4%, the “Population Membrane Permeable-Phenotype (%)” value [7] was 13% and the “Population Mitochondria Different-Phenotype (%)” value [7] was 5%. The “Population Mitotic Cells (%)” value [7] was 15%, the “Population Normal (%)” value [7] was 95% and the “Population Pyknosed Nuclei (%)” value [7] was 13%. For the same compound, the “Population Tubulin-Different-Phenotype (%)” value [7] was 4%, the “Population Apoptotic (%)” value [8] was 90% and the “Population Fragmented Nuclei (%)” value [8] was 12%. The “Population Healthy Nuclei (%)” value [8] was 77%, the “Population Membrane Permeable-Phenotype (%)” value [8] was 9% and the “Population Mitochondria Different-Phenotype (%)” value [8] was 4%. The “Population Mitotic Cells (%)” value [8] was 9%, the “Population Pyknosed Nuclei (%)” value [8] was 9% and the “Population Tubulin-Different-Phenotype (%)” value [8] was 5%. For the same compound, the “Population Apoptotic (%)” value [9] was 85%, the “Population Fragmented Nuclei (%)” value [9] was 28% and the “Population Healthy Nuclei (%)” value [9] was 59%. For the same compound, the “Population Hoechst High Intensity Objects (%)” value [9] was 3%, the “Population Membrane Permeable-Phenotype (%)” value [9] was 6% and the “Population Mitochondria Different-Phenotype (%)” value [9] was 5%. For the same compound, the “Population Mitotic Cells (%)” value [9] was 14%, the “Population Normal (%)” value [9] was 96% and the “Population Pyknosed Nuclei (%)” value [9] was 12%. The “Population Tubulin-Different-Phenotype (%)” value [9] was 3%, the “Population Apoptotic (%)” value [10] was 78% and the “Population Fragmented Nuclei (%)” value [10] was 29%. The “Population Healthy Nuclei (%)” value [10] was 53%, the “Population Membrane Permeable-Phenotype (%)” value [10] was 11% and the “Population Mitochondria Different-Phenotype (%)” value [10] was 6%. For the same compound, the “Population Mitotic Cells (%)” value [10] was 21%, the “Population Pyknosed Nuclei (%)” value [10] was 17% and the “Population Tubulin-Different-Phenotype (%)” value [10] was 4%. For the same compound, the “Population Apoptotic (%)” value [11] was 88%, the “Population Fragmented Nuclei (%)” value [11] was 34% and the “Population Healthy Nuclei (%)” value [11] was 44%. For the same compound, the “Population Hoechst High Intensity Objects (%)” value [11] was 9%, the “Population Membrane Permeable-Phenotype (%)” value [11] was 16% and the “Population Mitochondria Different-Phenotype (%)” value [11] was 9%. The “Population Mitotic Cells (%)” value [11] was 11%, the “Population Normal (%)” value [11] was 90% and the “Population Pyknosed Nuclei (%)” value [11] was 21%. The “Population Tubulin-Different-Phenotype (%)” value [11] was 9%, the “Population Fragmented Nuclei (%)” value [12] was 16% and the “Population Healthy Nuclei (%)” value [12] was 70%. For the same compound, the “Population Hoechst High Intensity Objects (%)” value [12] was 5%, the “Population Membrane Permeable-Phenotype (%)” value [12] was 7% and the “Population Mitochondria Different-Phenotype (%)” value [12] was 3%. The “Population Normal (%)” value [12] was 94%, the “Population Pyknosed Nuclei (%)” value [12] was 13% and the “Population Tubulin-Different-Phenotype (%)” value [12] was 2%.
